Compounds with a hit are over-represented: about 2% of the library has one in this group of screens.
UPR XBP1 act – activators of adaptive XBP1 UPR arm, primary screen, cell-based, CHO-XBP1 luciferase reporter, luminescence, uHTS; IRE1-XBP1 UPR activation; percent of tunicamycin response, DMSO as zero; activation, % at 20 µM; hit rate 0.33% among 330,000;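 active means versus positive control, 20 µM dose yields 30% or more activation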;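 further: 100% = tunicamycin at 10 µg/mL and 0% = DMSO only wells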
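Assay system: CHO-XBP1 luciferase reporter cells; Schedule: 6 h treatment, 37 °C; Detection: glow luminescence from Steady-Glo reagent; Benchmarks: high control tunicamycin 10 µg/mL final, low control DMSO vehicle only.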
MC4R ag barr – MC4R agonists recruiting beta-arrestin, primary screen, cell-based, luminescence, agonist arm of biased-ligand search; Melanocortin receptor 4 (Homo sapiens), P32245; U2OS MC4R beta-arrestin complementation; percent of melanotan II response, DMSO zero; activation, % at 8.9 µM; hit rate 0.98% among 360,000; AID 540308, 2011;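 active means activation above a per-plate cutoff, the mean activation of sample wells on that plate plus 3 SD, cut at about 8% in these data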
Target sequence (P32245 whole entry, looked up): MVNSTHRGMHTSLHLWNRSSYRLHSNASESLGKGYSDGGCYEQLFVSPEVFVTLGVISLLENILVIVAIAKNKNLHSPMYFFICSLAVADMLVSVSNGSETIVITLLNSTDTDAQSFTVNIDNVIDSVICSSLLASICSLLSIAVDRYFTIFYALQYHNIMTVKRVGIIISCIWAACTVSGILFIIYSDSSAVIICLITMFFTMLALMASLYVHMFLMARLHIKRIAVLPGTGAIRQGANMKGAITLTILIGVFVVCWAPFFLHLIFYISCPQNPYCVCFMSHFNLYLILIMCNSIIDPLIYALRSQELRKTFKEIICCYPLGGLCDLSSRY
UPR CHOP act – activators of apoptotic CHOP UPR arm, primary screen, cell-based, CHO-CHOP luciferase reporter, luminescence, uHTS; UPR activation; percent of tunicamycin response over DMSO baseline; activation, % at 10 µM; hit rate 0.34% among 330,000;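 active means at 10 µM dose, activation of 40% or more, normalized to positive control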;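 further: 100% = tunicamycin at 10 µg/mL and 0% = DMSO alone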
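Material: CHO-CHOP cells, stable luciferase reporter of PERK-eIF2a-CHOP signalling; quantity: 500 reporter cells seeded per well; buffer or medium: F12 medium containing 10% fetal bovine serum; compound: one dose, 10 µM in 0.5% DMSO; incubation: 6 h compound treatment, 37 °C; measured by: Steady-Glo luciferase luminescence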
A1 inh – caspase 3/7 activation in MEF A1-2A-BIM cells, primary screen, A1 inhibitor project, cell-based, luminescence, HTS; Caspase-Glo 3/7 luminescence, 3 h; percent of clofoctol response, vehicle zero; caspase activation, % (test concentration not listed); hit rate 0.066% among 330,000; AID 2462, 2010;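 active means over half of replicate activation scores above 10%, or exactly half above 10 with the replicate mean above 10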
MC4R antagonist – MC4R antagonists of cAMP signaling, primary screen, cell-based, TR-FRET, antagonist arm of biased-ligand search. Melanocortin receptor 4 (Homo sapiens), P32245. MC4R-expressing cells, MTII-stimulated cAMP, LANCE TR-FRET. inhibition, % at 6.5 µM. hit rate 0.48% among 360,000. AID 540295, 2011;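 active means inhibition above its plate's cutoff, the mean of tested wells on that plate plus 3 SD, cut at about 29% in these data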;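 further: 0% = Melanotan II alone and 100% = Melanotan II plus saturating MCL0020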
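Material – human MC4R-expressing U2OS cells · Repeats – no replicates · Detection – TR-FRET with Eu-cAMP and labeled anti-cAMP, 671 nm · Times – compound 30 min, challenge 1 h, detection 1 h · Compound – single nominal compound dose of 6.5 µM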
An asterisk follows results filed as active; · = not tested or not shown.

SMILES	UPR XBP1 act	MC4R ag barr	UPR CHOP act	A1 inh	MC4R antagonist
O=C(NC(=S)Nc1ccc2c(c1)C(=O)c1ccccc1C2=O)c1ccc(F)cc1	41.1*	·	15.3	-4.3	·
CCOC(=O)c1ccc(N2C(=O)CC(N3CCCC(C)C3)C2=O)cc1 (centres undefined)	-2.5	1.7	-0.2	0.0	29.2*
COc1cccc(-c2csc(N3CCN(CC(=O)NNC(=O)c4ccc(Br)cc4)CC3)n2)c1	-0.4	10.0*	6.6	-1.4	-4.7
O=C(NC1CCCCC1)C(c1ccc(F)cc1)N(CCc1ccccc1)C(=O)CN1C(=O)c2ccccc2S1(=O)=O (centres undefined)	·	1.8	·	17.8*	25.6
COc1cc2c(cc1OC)C(=O)C(Br)CC2 (centres undefined)	·	-1.6	·	·	-13.2
O=C(COC(=O)c1cc2ccccc2cc1O)Nc1cccnc1Cl	0.5	3.7	2.3	-1.6	8.7
NC(COCc1ccccc1)c1csc(Nc2ccc(C(F)(F)F)cn2)n1 (centres undefined)	·	6.5	·	·	-6.3
COc1ccccc1OC(=O)c1cc2ccccc2oc1=O	-0.8	-1.9	1.7	0.4	-4.4
COc1cccc(-c2nc(NCc3ccco3)c3ccccc3n2)c1O	4.3	18.2*	0.0	-0.2	-13.0
COc1ccccc1-c1cn[nH]c1-c1ccc(OCc2ccc(F)cc2)cc1O	0.2	2.1	-0.2	1.8	4.6
COc1cc(CNC[C@H]2O[C@@H](n3ccc(N)nc3=O)[C@H](O)[C@@H]2O)ccc1OCc1ccc(C)cc1	·	-0.9	·	·	7.5
O=C(Nc1ccccn1)C(=O)Nc1ccccn1	-1.8	-0.4	-0.4	-6.2	-3.8
COC(=O)c1cc(=O)n(CCc2ccccc2)c(=Nc2ccc(F)cc2)s1	4.8	-1.1	5.9	0.2	12.0
S=c1nc(Cc2ccc(Cl)cc2)[nH]c2ccccc12	-2.5	8.9*	-1.4	-0.6	-8.4
C(/C=C/c1ccccc1)=N/N1CCN(c2ccccc2)CC1	1.2	-1.7	6.1	0.6	-0.8
CC1(C)Cc2c(c(N3CCOCC3)nc3sc4c(N5CCOCC5)nnnc4c23)CS1	58.5*	·	5.3	-0.1	·
Cc1cccc(Cn2nc(C(C)(C)C)cc2C(=O)Nc2ccc(F)cc2)c1	-0.5	8.5*	0.0	0.5	4.6
CCCCn1c(NC(=O)c2ccc(F)cc2)c(C#N)c2nc3ccccc3nc21	96.1*	·	1.6	-0.2	·
C[C@H]1CNC(=O)c2c(C(=O)Nc3ccc(CNC(=O)OC(C)(C)C)cc3)ncn21	·	-0.5	·	·	17.0
C=CCOc1cccc(C(=O)/C=C2/C(=O)Nc3ccccc32)c1	0.2	-0.3	85.6*	0.2	-8.6
CC(=O)c1ccc(Nc2nc(C(N)C3CCCCC3)cs2)cc1 (centres undefined)	·	1.0	·	·	4.8
CCOC(=O)N/N=C/c1cn(Cc2ccc(Cl)cc2)c2ccccc12	1.8	8.8*	2.5	0.6	-5.3
CCOc1ccc(N(CC(=O)NCc2ccc(F)cc2)C(=O)c2snc(C(N)=O)c2N)cc1	-5.8	12.8*	2.4	1.2	10.0
Cc1ccc(S(=O)(=O)N/N=C/c2ccc(OC3CSC3)cc2)cc1	-2.8	9.5*	-0.2	-2.6	-3.2
CCOC(=O)Cc1cc(-c2ccc(O)cc2)nc2ccc3ccccc3c12	7.2	8.4*	5.9	1.0	-2.7
SMILES	UPR XBP1 act	MC4R ag barr	UPR CHOP act	A1 inh	MC4R antagonist
CC(C)Cc1ccc(-c2cc3nc(NCCCn4ccnc4)ccn3n2)cc1	·	1.9	·	·	6.9
Cc1ccc(-n2ccc(=O)c(-c3ccnc(SCc4cccc(Cl)c4)n3)n2)cc1	-2.1	8.6*	-0.4	0.7	-8.2
COc1ccc(-c2csc(NC(=S)NC(=O)/C=C/c3ccco3)n2)cc1OC	·	9.1*	·	0.7	-20.3
O=C(CSc1ncnc2c1oc1ccccc12)Nc1nc2ccccc2s1	5.0	8.6*	0.2	0.3	7.7
Cc1cccc(NC(=O)/C(C#N)=C/c2cn(CC(=O)NCc3ccco3)c3ccccc23)c1	·	-1.8	·	52.6*	7.6
C#CCOCCOCCOCCNc1nc(N2CCN(C(=O)CCCCCCCCCCNC(=O)[C@H]([C@@H](C)CC)n3cc(CCCCN=C(N)N)nn3)CC2)nc(N2CCN(C(=O)CCCCCCCCCCNC(=O)[C@H](CCCCN)n3cc(C[C@@H](C)CC)nn3)CC2)n1	39.0*	·	16.7	-0.1	·
O=C(Nc1nnc(Cc2c[nH]c3ccccc23)s1)c1ccc(Cl)cc1Cl	-0.4	4.7	3.0	1.1	-7.9
Cn1cc(-c2ccc(C(=O)Nc3cccc(Oc4ccccc4)c3)c3occc23)cn1	·	9.2*	·	·	6.8
CCSC1=C(C#N)C(c2ccc3c(c2)OCO3)C2=C(CCCC2=O)N1 (centres undefined)	0.6	-2.1	0.1	0.0	2.3
Cc1ccccc1C(c1ncccc1C)N(C)C(=O)C1CCN(CCOc2ccc(Cl)cc2Cl)CC1 (centres undefined)	·	9.2*	·	·	-11.1
COc1cc(NC(=O)c2ccccc2F)ccc1NC(=O)c1cc2ccccc2o1	14.7	8.8*	17.1	13.8*	0.9
c1ccc2c(c1)[nH]c1c3ccccc3sc21	-5.0	8.3*	4.3	-0.5	14.4
O=c1nc(Nc2ccccc2)oc2ccccc12	1.2	2.8	0.9	-6.6	6.8
O=C(NCc1ccc(F)cc1)c1cc(C2CCCN(C(=O)C3CCCCC3)C2)on1 (centres undefined)	·	-1.1	·	·	11.9
O=C(COC(=O)COc1cccc(F)c1)NCCC1=CCCCC1	1.5	-3.9	-1.4	0.5	-0.6
COC(=O)c1cc(S(=O)(=O)N2CCN(c3cccc(Cl)c3)CC2)c[nH]1	-4.9	9.1*	0.5	0.2	-3.0
CCOC(=O)C1CCCN(C(=O)c2ccc(OC)c([N+](=O)[O-])c2)C1 (centres undefined)	-2.1	1.2	1.3	0.4	8.0
Cc1ccc(C2(c3ccc(C)cc3)CC2C(=O)Nc2ccc([N+](=O)[O-])cc2O)cc1 (centres undefined)	4.1	-3.3	18.3	26.7*	14.3
COc1ccc(C(C)NC(=O)C2CCN(CCOc3ccc(Cl)cc3Cl)CC2)cc1OC (centres undefined)	·	1.4	·	·	-1.2
CCOC(=O)Nc1ccc(OC(=O)Oc2ccc(NC(=O)OCC)cc2)cc1	·	9.5*	·	·	-5.5
O=C(COC(=O)c1cc(C(F)(F)F)cc(C(F)(F)F)c1)NCc1ccc(Cl)cc1	3.7	8.7*	0.3	-0.5	-0.8
